pIC50: −log10 of the molar value.
Tested on: Mus musculus
Experiment: Toxicity in BALB/C mouse xenografted with human LS174T cells assessed as loss of body weight at 75 mg/kg, bid administered for 10 days measured twice per week
Assay type: organism-based
Settings: in vivo, 240 h
Method in brief: (§1)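 Male BALB/C nude mice (18–20 g) kept under SPF conditions. LS-174T cells at 2.5×10^7 cells/mL injected subcutaneously into the right flank. Once tumors reached about 100 mm3, mice were randomized to groups of 6 (vehicle group n = 9) and dosed orally once or twice daily for 10 days. Controls received solvent. Body weight and tumor volume were measured twice weekly and deaths recorded.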

Compound | Activity
Cc1ccc(CN2CCOCC2)cc1NC(=O)c1ccc(Nc2nccc(-c3ccc(OC(F)(F)F)cc3)n2)cc1 | Non-toxic

Tested on: not listed separately
Experiment: Clearance in Sprague-Dawley rat at 5 mg/kg, po by LC/MS/MS analysis
Assay type: ADME, organism-based
Settings: in vivo
Method in brief: (§2)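 Male SD rats, 180–240 g, 3 per compound; single dose of 1 mg/kg iv or 5 mg/kg po, dosing volume 5 mL/kg. Blood was sampled from 2 min to 24 h and centrifuged at 4 °C. Plasma underwent protein precipitation, then LC/MS/MS in SRM mode with an internal standard. Parameters were derived by noncompartmental analysis.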

Compound | CL/F
Cc1ccc(CN2CCOCC2)cc1NC(=O)c1ccc(Nc2nccc(-c3ccc(OC(F)(F)F)cc3)n2)cc1 | 0.74 L/h/kg

Tested on: Mus musculus
Experiment: Toxicity in BALB/C mouse xenografted with human LS174T cells assessed as mortality at 75 mg/kg, bid administered for 10 days
Assay type: organism-based
Settings: in vivo, 240 h
Method in brief: as §1

Compound | Activity
Cc1ccc(CN2CCOCC2)cc1NC(=O)c1ccc(Nc2nccc(-c3ccc(OC(F)(F)F)cc3)n2)cc1 | Non-toxic

Tested on: LS174T
Experiment: Antitumor activity against human LS174T cells xenografted in BALB/C mouse assessed as tumor volume inhibition at 75 mg/kg, bid administered for 10 days measured twice per week
Settings: 240 h, read-out: TGI

Compound | inhibition in vivo at 75 mg/kg
Cc1ccc(CN2CCOCC2)cc1NC(=O)c1ccc(Nc2nccc(-c3ccc(OC(F)(F)F)cc3)n2)cc1 | 42.9%

Tested on: not listed separately
Experiment: Cmax in Sprague-Dawley rat at 5 mg/kg, po by LC/MS/MS analysis
Assay type: ADME, organism-based
Parameters: dose 5 mg/kg, route oral
Settings: in vivo
Method in brief: as §2

Compound | Cmax
Cc1ccc(CN2CCOCC2)cc1NC(=O)c1ccc(Nc2nccc(-c3ccc(OC(F)(F)F)cc3)n2)cc1 | 0.635 µg/mL

Tested on: not listed separately
Experiment: Cmax in Sprague-Dawley rat at 1 mg/kg, iv by LC/MS/MS analysis
Assay type: ADME, organism-based
Parameters: dose 1 mg/kg, route intravenous
Settings: in vivo
Method in brief: as §2

Compound | Cmax
Cc1ccc(CN2CCOCC2)cc1NC(=O)c1ccc(Nc2nccc(-c3ccc(OC(F)(F)F)cc3)n2)cc1 | 1.2 µg/mL

Tested on: not listed separately
Experiment: Inhibition of Sonic-induced hedgehog signalling in mouse NIH3T3 cells after 48 hrs by Gli-luciferase reporter assay
Assay type: cell-based
Settings: NIH3T3, 48 h
Method in brief: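 NIH3T3 cells stably carrying a Gli-luciferase reporter were kept in DMEM with 10% FBS and 1 µg/mL puromycin, then seeded at 2×10^4 cells/well overnight at 37 °C. Compounds at 0.05–300 nM (8 concentrations) were added in medium with 0.5% FBS and 0.7 µg/mL Sonic Hh agonist, n=4 wells, for 48 h. Readout was the Firefly/Renilla luciferase ratio in lysates.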

Compound | pIC50
Cc1ccc(CN2CCOCC2)cc1NC(=O)c1ccc(Nc2nccc(-c3ccc(OC(F)(F)F)cc3)n2)cc1 | 9.05

Tested on: Mus musculus
Experiment: Toxicity in BALB/C mouse xenografted with human LS174T cells assessed as mortality at 37.5 to 150 mg/kg, qd administered for 10 days
Assay type: organism-based
Settings: in vivo, 240 h
Method in brief: as §1

Compound | Activity
Cc1ccc(CN2CCOCC2)cc1NC(=O)c1ccc(Nc2nccc(-c3ccc(OC(F)(F)F)cc3)n2)cc1 | Non-toxic

Tested on: not listed separately
Experiment: Mean resident time (0 to t) in Sprague-Dawley rat at 1 mg/kg, iv by LC/MS/MS analysis
Assay type: ADME, organism-based
Settings: in vivo
Method in brief: as §2

Compound | MRT last
Cc1ccc(CN2CCOCC2)cc1NC(=O)c1ccc(Nc2nccc(-c3ccc(OC(F)(F)F)cc3)n2)cc1 | 4.22 h

Tested on: LS174T
Experiment: Antitumor activity against human LS174T cells xenografted in BALB/C mouse assessed as tumor volume inhibition at 150 mg/kg, qd administered for 10 days measured twice per week
Assay type: functional
Settings: 240 h, read-out: TGI
Method in brief: (§3)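 Male BALB/c nude mice, 18–20 g, kept under SPF conditions. LS-174T cells at 2.5×10^7 cells/mL were injected s.c. into the right flank, and tumors were grown to about 100 mm3. Mice were randomized, n=6 treated and n=9 vehicle. Oral dosing ran qd or bid for 10 days; vehicle controls got the same volume of solvent. Tumor volume = length×width²/2, measured twice weekly. IR = (control − treated)/control for tumor weight or volume at day 10.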

Compound | inhibition in vivo at 150 mg/kg
Cc1ccc(CN2CCOCC2)cc1NC(=O)c1ccc(Nc2nccc(-c3ccc(OC(F)(F)F)cc3)n2)cc1 | 38.9%

Tested on: LS174T
Experiment: Antitumor activity against human LS174T cells xenografted in BALB/C mouse assessed as tumor weight inhibition at 75 mg/kg, qd administered for 10 days measured twice per week
Assay type: functional
Settings: 240 h, read-out: TGI
Method in brief: as §3

Compound | inhibition in vivo at 75 mg/kg
Cc1ccc(CN2CCOCC2)cc1NC(=O)c1ccc(Nc2nccc(-c3ccc(OC(F)(F)F)cc3)n2)cc1 | 9.9%

Tested on: LS174T
Experiment: Antiproliferative activity against human LS174T cells after 72 hrs by CellTiter-Glo luminescent cell viability assay
Assay type: functional, cell-based
Settings: not given
Method in brief: (§4)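 Cells were grown in DMEM with 10% FBS, seeded at a density suited to each line, and left 24 h at 37 °C. Compounds were prepared in DMSO, diluted in medium over a concentration series starting at 100 µM, and applied for 72 h. CellTiter-Glo reagent was added for 30 min at room temperature before reading luminescence. IC50 came from four-parameter curve fitting.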

Compound | pIC50
Cc1ccc(CN2CCOCC2)cc1NC(=O)c1ccc(Nc2nccc(-c3ccc(OC(F)(F)F)cc3)n2)cc1 | 4.91

Tested on: not listed separately
Experiment: Half life in Sprague-Dawley rat at 5 mg/kg, po by LC/MS/MS analysis
Assay type: ADME, organism-based
Settings: in vivo
Method in brief: as §2

Compound | half-life
Cc1ccc(CN2CCOCC2)cc1NC(=O)c1ccc(Nc2nccc(-c3ccc(OC(F)(F)F)cc3)n2)cc1 | 6.68 h

Tested on: Rattus norvegicus
Experiment: Apparent volume of distribution in Sprague-Dawley rat at 5 mg/kg, po by LC/MS/MS analysis
Settings: in vivo

Compound | Vd(app)
Cc1ccc(CN2CCOCC2)cc1NC(=O)c1ccc(Nc2nccc(-c3ccc(OC(F)(F)F)cc3)n2)cc1 | 7.12872 L/kg

Tested on: not listed separately
Experiment: AUC (0 to t) in Sprague-Dawley rat at 5 mg/kg, po by LC/MS/MS analysis
Assay type: ADME, organism-based
Settings: in vivo
Method in brief: as §2

Compound | AUC(0-t)
Cc1ccc(CN2CCOCC2)cc1NC(=O)c1ccc(Nc2nccc(-c3ccc(OC(F)(F)F)cc3)n2)cc1 | 6.22 µg·h/mL

Tested on: not listed separately
Experiment: Apparent volume of distribution in Sprague-Dawley rat at 1 mg/kg, iv by LC/MS/MS analysis
Settings: in vivo

Compound | Vd
Cc1ccc(CN2CCOCC2)cc1NC(=O)c1ccc(Nc2nccc(-c3ccc(OC(F)(F)F)cc3)n2)cc1 | 2.87 L/kg

Tested on: LS174T
Experiment: Antitumor activity against human LS174T cells xenografted in BALB/C mouse assessed as tumor volume inhibition at 75 mg/kg, qd administered for 10 days measured twice per week
Assay type: functional
Settings: 240 h, read-out: TGI
Method in brief: as §3

Compound | inhibition in vivo at 75 mg/kg
Cc1ccc(CN2CCOCC2)cc1NC(=O)c1ccc(Nc2nccc(-c3ccc(OC(F)(F)F)cc3)n2)cc1 | 23.2%

Tested on: Mus musculus
Experiment: Toxicity in BALB/C mouse xenografted with human LS174T cells assessed as loss of body weight at 37.5 to 150 mg/kg, qd administered for 10 days measured twice per week
Assay type: organism-based
Settings: in vivo, 240 h
Method in brief: as §1

Compound | Activity
Cc1ccc(CN2CCOCC2)cc1NC(=O)c1ccc(Nc2nccc(-c3ccc(OC(F)(F)F)cc3)n2)cc1 | Non-toxic

Tested on: LS174T
Experiment: Antitumor activity against human LS174T cells xenografted in BALB/C mouse assessed as tumor weight inhibition at 150 mg/kg, qd administered for 10 days measured twice per week
Assay type: functional
Settings: 240 h, read-out: TGI
Method in brief: as §3

Compound | inhibition in vivo at 150 mg/kg
Cc1ccc(CN2CCOCC2)cc1NC(=O)c1ccc(Nc2nccc(-c3ccc(OC(F)(F)F)cc3)n2)cc1 | 21.1%

Tested on: not listed separately
Experiment: Antiproliferative activity against human BxPC3 cells after 72 hrs by CellTiter-Glo luminescent cell viability assay
Assay type: functional, cell-based
Settings: BXPC-3, 72 h
Method in brief: as §4

Compound | pIC50
Cc1ccc(CN2CCOCC2)cc1NC(=O)c1ccc(Nc2nccc(-c3ccc(OC(F)(F)F)cc3)n2)cc1 | 4.45

Tested on: not listed separately
Experiment: AUC (0 to t) in Sprague-Dawley rat at 1 mg/kg, iv by LC/MS/MS analysis
Assay type: ADME, organism-based
Settings: in vivo
Method in brief: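 Male SD rats, 3 per compound, 180–240 g, single iv dose at 1 mg/kg, dosing volume 5 mL/kg. Blood sampled at 2, 5, 15, 30 min and 1, 2, 4, 6, 8, 10, 24 h, then centrifuged at 4 °C. Plasma protein-precipitated and analysed by LC/MS/MS in SRM mode with internal standard. AUC(0-t) obtained by noncompartmental analysis.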

Compound | AUC(0-t)
Cc1ccc(CN2CCOCC2)cc1NC(=O)c1ccc(Nc2nccc(-c3ccc(OC(F)(F)F)cc3)n2)cc1 | 2.44 µg·h/mL

Tested on: LS174T
Experiment: Antitumor activity against human LS174T cells xenografted in BALB/C mouse assessed as tumor weight inhibition at 75 mg/kg, bid administered for 10 days measured twice per week
Assay type: functional
Settings: 240 h, read-out: TGI
Method in brief: as §3

Compound | inhibition in vivo at 75 mg/kg
Cc1ccc(CN2CCOCC2)cc1NC(=O)c1ccc(Nc2nccc(-c3ccc(OC(F)(F)F)cc3)n2)cc1 | 23.3%

Tested on: LS174T
Experiment: Antitumor activity against human LS174T cells xenografted in BALB/C mouse assessed as tumor weight inhibition at 37.5 mg/kg, qd administered for 10 days measured twice per week
Assay type: functional
Settings: 240 h, read-out: TGI
Method in brief: as §3

Compound | inhibition in vivo at 37.5 mg/kg
Cc1ccc(CN2CCOCC2)cc1NC(=O)c1ccc(Nc2nccc(-c3ccc(OC(F)(F)F)cc3)n2)cc1 | 10.2%

Tested on: not listed separately
Experiment: Clearance in Sprague-Dawley rat at 1 mg/kg, iv by LC/MS/MS analysis
Assay type: ADME, organism-based
Settings: in vivo
Method in brief: as §2

Compound | clearance
Cc1ccc(CN2CCOCC2)cc1NC(=O)c1ccc(Nc2nccc(-c3ccc(OC(F)(F)F)cc3)n2)cc1 | 0.401 L/h/kg

Tested on: LS174T
Experiment: Antitumor activity against human LS174T cells xenografted in BALB/C mouse assessed as tumor volume inhibition at 37.5 mg/kg, qd administered for 10 days measured twice per week
Assay type: functional
Settings: 240 h, read-out: TGI
Method in brief: as §3

Compound | inhibition in vivo at 37.5 mg/kg
Cc1ccc(CN2CCOCC2)cc1NC(=O)c1ccc(Nc2nccc(-c3ccc(OC(F)(F)F)cc3)n2)cc1 | 33%

Tested on: not listed separately
Experiment: Half life in Sprague-Dawley rat at 1 mg/kg, iv by LC/MS/MS analysis
Assay type: ADME, organism-based
Settings: in vivo
Method in brief: as §2

Compound | half-life
Cc1ccc(CN2CCOCC2)cc1NC(=O)c1ccc(Nc2nccc(-c3ccc(OC(F)(F)F)cc3)n2)cc1 | 4.96 h

Tested on: not listed separately
Experiment: Mean resident time (0 to t) in Sprague-Dawley rat at 5 mg/kg, po by LC/MS/MS analysis
Assay type: ADME, organism-based
Settings: in vivo
Method in brief: as §2

Compound | MRT last
Cc1ccc(CN2CCOCC2)cc1NC(=O)c1ccc(Nc2nccc(-c3ccc(OC(F)(F)F)cc3)n2)cc1 | 6.98 h

Tested on: not listed separately
Experiment: Oral bioavailability in Sprague-Dawley rat at 5 mg/kg
Assay type: ADME, organism-based
Settings: in vivo
Method in brief: as §2

Compound | bioavailability
Cc1ccc(CN2CCOCC2)cc1NC(=O)c1ccc(Nc2nccc(-c3ccc(OC(F)(F)F)cc3)n2)cc1 | 42%

Tested on: not listed separately
Experiment: Antiproliferative activity against human PC3 cells after 72 hrs by CellTiter-Glo luminescent cell viability assay
Assay type: functional, cell-based
Settings: PC-3, 72 h
Method in brief: as §4

Compound | pIC50
Cc1ccc(CN2CCOCC2)cc1NC(=O)c1ccc(Nc2nccc(-c3ccc(OC(F)(F)F)cc3)n2)cc1 | 4.83

From ChEMBL document CHEMBL3763021 (Eur J Med Chem, 2016)
